Source: publication PMC5569649 (Clinical Drug Investigation, 2017)
Structures can show the parent of a compound that is named as a salt. Non-standard residues stand in square brackets, D forms with d. Residues, ends and D or L forms follow the SMILES beside them. *: point of attachment. dPhe(4-NHCONH2) = NC(=O)Nc1ccc(C[C@@H](N)C(=O)O)cc1; Dihydroorotyl(S) = O=C1C[C@@H](C(=O)*)NC(=O)N1; dPhe(4-Cl) = N[C@H](Cc1ccc(Cl)cc1)C(=O)O; Phe(4-NH2) = Nc1ccc(C[C@H](N)C(=O)O)cc1; d2Nal = N[C@H](Cc1ccc2ccccc2c1)C(=O)O; Lys(iPr) = CC(C)NCCCC[C@H](N)C(=O)O; d3Pal = N[C@H](Cc1cccnc1)C(=O)O

Tests used:
healthy men = assay: Safety assessments; format: in vivo
In short: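 Six-sequence crossover of iv test compound, iv placebo and oral moxifloxacin, with 7–10 day washouts. Adverse events, 12-lead ECG and vital signs were monitored throughout. Clinical chemistry, haematology and urinalysis were run by a central laboratory. Adverse event was defined as any untoward medical occurrence in a participant.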

[1] = system: QT interval / cardiac repolarisation in healthy men; assay: Thorough QT/QTc study, 12-lead ECG, QTcF; format: in vivo; conditions: for No. of subjects with ΔQTcF >30 ms / No. of subjects with ΔQTcF >60 ms / No. of subjects with ΔQTcF ≤30 ms / No. of subjects with QTcF >450 ms / No. of subjects with QTcF >480 ms / No. of subjects with QTcF >500 ms / No. of subjects with QTcF ≤450 ms: categorical analysis, degarelix n = 76, moxifloxacin n = 78; for No. of subjects with ΔQTcF >30 ms / No. of subjects with ΔQTcF >60 ms / No. of subjects with ΔQTcF ≤30 ms: change from baseline
[2] = cited from earlier work
[3] = Degarelix plasma concentration; format: in vivo, healthy men
In short: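 Single 60-min iv infusion of 2.8 mg in 5% glucose. Plasma sampled predose and at 30, 60, 90, 120, 150, 180 min, 6, 12 and 24 h after infusion start. Assay: validated solid-phase extraction with LC–MS/MS, quantification range 0.500–100 ng/mL (up to 500 ng/mL after dilution), precision and bias within 10%. Parameters from noncompartmental analysis; values below LLOQ or missing were excluded.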

[4] = system: human ether-a-go-go-related gene (hERG) channel; conditions: preclinical investigations; ref Ferring Pharmaceuticals, unpublished data; cited from earlier work
human GnRH receptor = conditions: cited from earlier work

| Compound | Number of AEs reported (healthy men; after each treatment) | No. of subjects with ΔQTcF >30 ms [1] | No. of subjects with ΔQTcF >60 ms [1] | No. of subjects with ΔQTcF ≤30 ms [1] | No. of subjects with QTcF >450 ms [1] | No. of subjects with QTcF >480 ms [1] | No. of subjects with QTcF >500 ms [1] | No. of subjects with QTcF ≤450 ms [1] | other results |
| --- | --- | --- | --- | --- | --- | --- | --- | --- | --- |
| COc1c(N2C[C@@H]3CCCN[C@@H]3C2)c(F)cc2c(=O)c(C(=O)O)cn(C3CC3)c12 [moxifloxacin, moxifloxacin hydrochloride] | 29 | 15 (19%) n (%) | 0 n (%) | 63 (81%) n (%) | 2 (3%) n (%) | 0 n (%) | 0 n (%) | 76 (97%) n (%) | Subjects reporting AEs (healthy men; 80 subjects randomised, after each treatment): 22 (28%) n (%); QTc prolongation produced by positive control ([1]; moxifloxacin 400 mg oral): ≥ 5 ms; Lower bound of 98.3% CI for ΔΔQTcF (moxifloxacin vs placebo) ([1]; moxifloxacin 400 mg single oral dose, at 2.5, 3 and 6 h, assay sensitivity): exceeded 5 ms |
| CC(=O)N[C@H](Cc1ccc2ccccc2c1)C(=O)N[C@H](Cc1ccc(Cl)cc1)C(=O)N[C@H](Cc1cccnc1)C(=O)N[C@@H](CO)C(=O)N[C@@H](Cc1ccc(NC(=O)[C@@H]2CC(=O)NC(=O)N2)cc1)C(=O)N[C@H](Cc1ccc(NC(N)=O)cc1)C(=O)N[C@@H](CC(C)C)C(=O)N[C@@H](CCCCNC(C)C)C(=O)N1CCC[C@H]1C(=O)N[C@H](C)C(N)=O [degarelix] (Ac-[d2Nal][dPhe(4-Cl)][d3Pal]S[Phe(4-NH2)](Dihydroorotyl(S))[dPhe(4-NHCONH2)]L[Lys(iPr)]P[dA]-NH2) | 27 | 3 (4%) n (%) | 0 n (%) | 73 (96%) n (%) | 0 n (%) | 0 n (%) | 0 n (%) | 76 (100%) n (%) | Intensity of AEs (healthy men; after degarelix treatment): mild intensity; Mean changes in placebo-corrected HR, PR and QRS durations (healthy men; degarelix 2.8 mg iv): did not show any clinically relevant results; Median peak concentration ([2]; single subcutaneous administration of 240 mg, prostate cancer): 66 ng/mL; Half-life ([2]; subcutaneous administration, slow-release phase from in situ depot): several weeks; Degarelix concentration at 24 h relative to Cmax ([3]; 24 h after start of degarelix 2.8 mg iv administration): < 10%; Cmax ([3]; male, human, plasma, iv, 2.8 mg): 222 ng/mL; Median maximal degarelix plasma concentration ([3]; single dose 2.8 mg infused iv over 60 min at constant rate): approximately 220 ng/mL; Effect on hERG channel [4]: no effect; Affinity and selectivity towards the human GnRH receptor (human GnRH receptor): high affinity and selectivity; One-sided 95% upper confidence boundaries for ΔΔQTcF at any of the nine timepoints ([1]; degarelix 2.8 mg iv over 60 min, 24-h period after start of infusion): ≤ 10 ms; Mean maximum baseline-corrected difference versus placebo in QTcF ([1]; degarelix 2.8 mg iv over 60 min, time-matched): < 4 ms; Slope of concentration-response effect on QTcF compared with placebo ([1]; repeated measures ANCOVA, 677 observations from 79 subjects): slightly negative slope |
